# ChEMBL document CHEMBL2086265, “Design of inhibitors of Helicobacter pylori glutamate racemase as selective antibacterial agents: incorporation of imidazoles onto a core pyrazolopyrimidinedione scaffold to improve bioavailabilty” (Bioorg Med Chem Lett, 2012)
# Assays:
# [1] = Intrinsic clearance in mouse liver microsomes at 2 uM assessed per mg of protein; type: ADME, Microsome; settings: read-out: CLH
# [2] = Intrinsic clearance in human liver microsomes at 2 uM assessed per mg of protein; type: ADME, Microsome; settings: read-out: CLH
# Helicobacter pylori [3] = experiment: Antibacterial activity against wild type Helicobacter pylori 055; type: functional
# Glutamate racemase = biological target: T1, Glutamate racemase (Helicobacter pylori J99, UniProt Q9ZLT0); experiment: Inhibition of Helicobacter pylori J99 glutamate racemase
# T1 sequence (Q9ZLT0 whole entry): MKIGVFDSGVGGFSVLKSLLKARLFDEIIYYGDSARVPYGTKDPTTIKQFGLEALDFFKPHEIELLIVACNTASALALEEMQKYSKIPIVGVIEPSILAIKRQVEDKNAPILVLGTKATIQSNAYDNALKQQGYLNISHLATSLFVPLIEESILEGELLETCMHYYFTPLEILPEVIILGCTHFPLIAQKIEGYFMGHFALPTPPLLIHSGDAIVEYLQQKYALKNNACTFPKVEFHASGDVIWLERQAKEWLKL
# How it was run: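 The racemase was expressed from the murI gene of H. pylori J99 chromosomal DNA. IC50 was taken as the mean of duplicate determinations, using a method cited from earlier work.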
# Helicobacter pylori [4] = experiment: Antibacterial activity against AcrAB-TolC efflux pump-dificient Helicobacter pylori; type: functional
# Helicobacter pylori [5] = experiment: Ratio of MIC for wild type Helicobacter pylori 055 to MIC for AcrAB-TolC efflux pump-dificient Helicobacter pylori
Compound,microsomal CLint at 2 µM [1] [µL/min/mg],microsomal CLint at 2 µM [2] [µL/min/mg],MIC (Helicobacter pylori [3]) [mg/L],IC50 (Glutamate racemase) [µM],MIC (Helicobacter pylori [4]) [mg/L],Ratio (Helicobacter pylori [5])
CC(=O)c1cc(-c2c3c(=O)n(C)c(=O)n(CC4CC4)c3nn2Cc2ccnc3ccc(Cl)cc23)n(C)c1,53,19,3,0.039,,
Cn1cc(C#N)nc1-c1c2c(=O)n(C)c(=O)n(CC3CC3)c2nn1Cc1ccnc2ccc(Cl)cc12,87,< 14,4,0.087,2,
Cc1cc(C#N)oc1-c1c2c(=O)n(C)c(=O)n(CC3CC3)c2nn1Cc1ccnc2ccc(Cl)cc12,> 100,59,1,0.06,0.25,
CC(C)Cn1c(=O)n(C)c(=O)c2c(-c3cc(C#N)cn3C)n(Cc3ccnc4ccc(Cl)cc34)nc21,> 100,94,4,0.086,,
CC(C)Cn1c(=O)n(C)c(=O)c2c(-c3cncn3C)n(Cc3ccnc4ccc(Cl)cc34)nc21,> 100,17,4,0.17,,
Cc1oc(C#N)cc1-c1c2c(=O)n(C)c(=O)n(CC3CC3)c2nn1Cc1ccnc2ccc(Cl)cc12,63,38,2,0.22,2,<=2
Cc1c[nH]nc1-c1c2c(=O)n(C)c(=O)n(CC3CC3)c2nn1Cc1ccnc2ccc(Cl)cc12,> 100,20,8,0.22,,
Cn1cnnc1-c1c2c(=O)n(C)c(=O)n(CC3CC3)c2nn1Cc1ccnc2ccc(Cl)cc12,64,< 14,8,0.23,,
CC(C)Cn1c(=O)n(C)c(=O)c2c(-c3cccn3C)n(Cc3ccnc4ccc(Cl)cc34)nc21,> 100,> 100,18,0.26,,
Cc1sc(N)nc1-c1c2c(=O)n(C)c(=O)n(CC3CC3)c2nn1Cc1ccnc2ccc(Cl)cc12,> 100,34,8,0.28,,
Cc1nc(N)sc1-c1c2c(=O)n(C)c(=O)n(CC3CC3)c2nn1Cc1ccnc2ccc(Cl)cc12,61,< 14,> 32,0.74,,
Cn1ncnc1-c1c2c(=O)n(C)c(=O)n(CC3CC3)c2nn1Cc1ccnc2ccc(Cl)cc12,< 14,32,8,0.81,4,
Cc1nc[nH]c1-c1c2c(=O)n(C)c(=O)n(CC3CC3)c2nn1Cc1ccnc2ccc(Cl)cc12,> 100,92,32,0.9,,
Cn1cncc1-c1c2c(=O)n(CC#CCO)c(=O)n(CC3CC3)c2nn1Cc1ccnc2ccc(Cl)cc12,> 100,> 100,64,0.054,16,
C=CCn1c(=O)c2c(-c3cncn3C)n(Cc3ccnc4ccc(Cl)cc34)nc2n(CC2CC2)c1=O,49,25,1,0.056,0.8,<=2
CC#CCn1c(=O)c2c(-c3cncn3C)n(Cc3ccnc4ccc(Cl)cc34)nc2n(CC2CC2)c1=O,44,47,8,0.063,2,

Compound,microsomal CLint at 2 µM [1] [µL/min/mg],microsomal CLint at 2 µM [2] [µL/min/mg],MIC (Helicobacter pylori [3]) [mg/L],IC50 (Glutamate racemase) [µM],MIC (Helicobacter pylori [4]) [mg/L],Ratio (Helicobacter pylori [5])
CCn1c(=O)c2c(-c3cncn3C)n(Cc3ccnc4ccc(Cl)cc34)nc2n(CC2CC2)c1=O,15,< 14,4,0.072,1,
Cn1cncc1-c1c2c(=O)n(C3CC3)c(=O)n(CC3CC3)c2nn1Cc1ccnc2ccc(Cl)cc12,6,< 14,8,0.079,2,
Cn1cncc1-c1c2c(=O)n(CC#CCN3CCOCC3)c(=O)n(CC3CC3)c2nn1Cc1ccnc2ccc(Cl)cc12,> 100,> 100,64,0.17,16,
Cn1cc(C#N)cc1-c1c2c(=O)n(CC#CCn3cncn3)c(=O)n(CC3CC3)c2nn1Cc1ccnc2ccc(Cl)cc12,> 100,> 100,8,0.013,16,
Cn1cc(C#N)cc1-c1c2c(=O)n(CC#CCN3CCOCC3)c(=O)n(CC3CC3)c2nn1Cc1ccnc2ccc(Cl)cc12,> 100,> 100,16,0.051,4,
Cn1cc(C#N)cc1-c1c2c(=O)n(CC#N)c(=O)n(CC3CC3)c2nn1Cc1ccnc2ccc(Cl)cc12,96,< 14,8,0.055,1,
Cn1cc(C#N)cc1-c1c2c(=O)n(CC#CCO)c(=O)n(CC3CC3)c2nn1Cc1ccnc2ccc(Cl)cc12,> 100,> 100,32,0.057,16,
Cn1cc(C#N)cc1-c1c2c(=O)n(C3CC3)c(=O)n(CC3CC3)c2nn1Cc1ccnc2ccc(Cl)cc12,33,30,2,0.08,0.13,
Cn1cc(C#N)cc1-c1c2c(=O)n(CCO)c(=O)n(CC3CC3)c2nn1Cc1ccnc2ccc(Cl)cc12,> 100,> 100,64,0.088,16,
Cn1cc(C#N)cc1-c1c2c(=O)n(CC#CCn3cccn3)c(=O)n(CC3CC3)c2nn1Cc1ccnc2ccc(Cl)cc12,> 100,> 100,8,0.12,4,
Cn1cc(C#N)cc1-c1c2c(=O)n(CC#CCn3ccnc3)c(=O)n(CC3CC3)c2nn1Cc1ccnc2ccc(Cl)cc12,> 100,41,64,0.26,4,
Cn1cc(C#N)cc1-c1c2c(=O)n(CCn3cccn3)c(=O)n(CC3CC3)c2nn1Cc1ccnc2ccc(Cl)cc12,> 100,> 100,32,0.47,32,
Cn1cc(C#N)cc1-c1c2c(=O)n(CCn3ccnn3)c(=O)n(CC3CC3)c2nn1Cc1ccnc2ccc(Cl)cc12,> 100,> 100,16,0.67,16,
Cn1cc(C#N)nc1-c1c2c(=O)n(CC3CC3)c(=O)n(CC3CC3)c2nn1Cc1ccnc2ccc(Cl)cc12,,,2,0.15,2,<=2
Cn1cc(C#N)nc1-c1c2c(=O)n(C3CC3)c(=O)n(CC3CC3)c2nn1Cc1ccnc2ccc(Cl)cc12,< 14,< 14,8,0.25,4,
CC(C)Cn1c(=O)n(C)c(=O)c2c(-c3cncn3C)n(Cc3cccc4ccccc34)nc21,,,4,0.12,,
